High-throughput results from PubChem.
UHRF1 binding: UHRF1 methylated DNA binding inhibitors, primary screen, counter-screen for MBD2 inhibitor project, biochemical, TR-FRET, human UHRF1, single concentration. UHRF1 binding to methylated oligo. 370,000 compounds, 0.75% hits. inhibition, % at 4.4 µM. E3 ubiquitin-protein ligase UHRF1 (Homo sapiens), Q96T88; in the data active means inhibition above about 21%;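 further: UHRF1 SRA domain binding a hemimethylated CpG hairpin DNA probe; 0% = median of test compound wells and 100% = reference inhibitor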
MBD2 DNA inh: inhibitors of MBD2 binding to methylated DNA, primary screen, biochemical, TR-FRET, DNA-binding domain, human; inhibition, % at 4.4 µM; AID 686964, 2013; MBD2 binding to methylated oligonucleotide; Methyl-CpG-binding domain protein 2 (Homo sapiens), Q9UBB5; 370,000 compounds, 0.31% hits; in the data active means inhibition above about 13%
CSN deneddyl inh: inhibitors of CSN-mediated cullin deneddylation, primary screen, biochemical, fluorescence polarization, uHTS; Purified CSN, SCF-Nedd8-OG deneddylation; inhibition, % at 12.5 µM; 360,000 compounds, 0.38% hits; AID 651999, 2013;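 active means pattern-corrected inhibition above about 35%, with an unprinted fluorescence ratio check between 0.5 and 1.5, limit read from the data, passing the limit was not always enough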;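 further: 0% = enzyme with substrate and 100% = substrate without enzyme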
Target sequence (Q92905 whole entry, looked up, one chain of several): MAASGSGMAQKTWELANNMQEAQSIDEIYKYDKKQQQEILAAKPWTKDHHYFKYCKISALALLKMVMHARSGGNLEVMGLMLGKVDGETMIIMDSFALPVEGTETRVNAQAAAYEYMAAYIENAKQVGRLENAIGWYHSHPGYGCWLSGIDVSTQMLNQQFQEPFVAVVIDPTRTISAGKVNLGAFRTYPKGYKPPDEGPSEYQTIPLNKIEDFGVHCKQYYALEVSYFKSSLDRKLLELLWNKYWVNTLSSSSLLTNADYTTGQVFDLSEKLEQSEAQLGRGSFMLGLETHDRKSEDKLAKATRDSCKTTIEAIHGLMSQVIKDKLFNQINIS
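Test system: Human Csn5 produced in HEK293T cells | Compound: 12.5 µM single point | Times: 90 min, room temperature | Signal: Fluorescence polarization readout | Read-out basis: % inhibition of substrate cleavage by Csn5 | Controls: no-enzyme wells high, enzyme-with-substrate wells low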
rCAG binder: binders of r(CAG) RNA repeats, primary screen, biochemical, fluorescence; r(CAG) RNA repeat, TO-PRO-1 dye displacement fluorescence; inhibition, % at 3 µM; 370,000 compounds, 1.3% hits; AID 651821, 2012;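 active means inhibition above the plate cutoff, the mean of all test compounds on that plate plus 3 SD, cut at about 35% in these data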;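 further: 0% = DMSO alone and 100% = 100 µM mitoxantrone as full dye displacement; higher means more dye released from RNA so lower well fluorescence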
ATG4B inhibitor: ATG4B protease inhibitors, primary screen, biochemical, fluorescence, uHTS. Cysteine protease ATG4B (Homo sapiens), Q9Y4P1. inhibition, % at 8.33 µM. ATG4B cleavage of LC3-PLA2, NBD-HPC fluorescence, 1 h. AID 504462, 2011. 340,000 compounds, 0.51% hits; in the data active means inhibition above about 40%
LEDGF integ inh: blockers of LEDGF/p75-dependent integrase strand transfer – biochemical, TR-FRET, high throughput, primary screen. HIV-1 integrase (with human LEDGF/p75). TR-FRET IN-LEDGF/p75 DNA integration, Eu/Cy5. inhibition, % at 3.7 µM. 370,000 compounds, 0.64% hits;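 active means inhibition above the screen-wide mean plus 3 SD, cut at about 13% in these data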;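 further: signal is the Cy5 over europium emission ratio at 671 and 618 nm; 0% = plate median of compound wells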
Active calls of the source: *; · = no result given. Only some compounds are listed: those with a hit (about 3.1% of all), similar ones and a draw of the others.

SMILES	UHRF1 binding	MBD2 DNA inh	CSN deneddyl inh	rCAG binder	ATG4B inhibitor	LEDGF integ inh
O=S(=O)(Nc1ccc(-c2csc(-c3ccccc3)n2)cc1)c1ccccc1	4	-3	-4	22	-3	-4
CCN(C(=O)COC(=O)c1cc([N+](=O)[O-])ccc1N1CCOCC1)C1CCCCC1	26*	-4	3	-7	-6	-3
CS(=O)(=O)N1CCC[C@]2(CC[C@@H](CCC#N)O2)C1	0	-5	·	0	·	-5
Cc1ccc(NC(=O)c2sc3nc[nH]c(=O)c3c2C)c(C)c1	23*	7	-5	-2	-5	-1
CC(=O)c1cc(-c2ccc(S(C)(=O)=O)cc2)c(=O)n2c1CCC2	1	-4	·	0	·	-3
COc1ccc(Cc2c(-c3ccco3)nc3ccc(Cl)cn23)c(C)c1	6	1	40*	22	·	11
CC(=O)Nc1ccc(C(CCCc2ccccc2)C2=CCCCC2)cc1 (stereo unspecified)	-4	-2	·	3	·	6
COc1cc(NC(=O)c2cccnc2)ccc1-c1cc2ccccc2oc1=O	0	0	·	1	·	7
CC1=CC(c2ccccc2)n2nnnc2N1 (stereo unspecified)	35*	1	0	-2	-10	-1
Cc1ccc(OCc2nnc(SCC(=O)Nc3ccc(OCc4ccccc4)cc3)n2-c2ccc(Cl)cc2)cc1	2	2	·	8	·	1
CC1=C(C#N)C(=O)NC(=O)/C1=C\c1ccc(-c2cc(C)c(C)cc2[N+](=O)[O-])o1	-1	-1	2	55*	32	6
CC1CCCCC1NC(=O)/C(C#N)=C/c1ccccc1F (stereo unspecified)	25*	10	-2	-4	5	-4
COc1ccc(CSc2nnc(SCC(=O)Nc3ccccc3-c3ccccc3)s2)cc1	-2	3	·	9	·	-1
CCCC[C@H](C(=O)N(C)c1ccccc1)[C@@H](O)c1ccc(Cl)cc1	1	1	·	2	·	-4
Clc1cccc(-c2nc3ccc(Cl)cn3c2Cc2ccccc2)c1	0	-7	8	28	·	8
COc1ccc(/C=N/Nc2ncc(Br)cn2)c(OC)c1	5	2	62*	0	0	-1
CC(C)n1c(O)c(N=Nc2ccc(Cl)nn2)c2ccccc21	-4	1	44*	2	-4	-1
CC(=O)N1Cc2cc(C(=O)NCC(F)(F)F)nc(-c3cccc(-c4cccnc4)c3)c2[C@H]1CCO	-1	-1	-2	0	·	4
O=Cc1ccc(Sc2nnc(-c3ccccc3)o2)c([N+](=O)[O-])c1	·	·	15	·	49*	·
Cn1c(NC(=O)/C=C\c2ccccc2)cc(=O)n(C)c1=O	26*	0	-1	-2	-13	0
Cc1ccc(S(=O)(=O)NCc2ccccc2)cc1C(=O)N(C)CC(=O)Nc1ccccc1Br	22*	1	-2	2	-44	-5
COc1cc(NC(=O)c2ccc3c(c2)OCO3)ccc1NC(=O)C(C)C	66*	2	2	-2	1	-2
COc1cccc(-c2cnc(C(O)c3cccc(C)c3C)[nH]2)c1 (stereo unspecified)	2	6	5	0	·	0
CC1(C)Cc2c(c(N3CCOCC3)nc3sc4c(NCCN5CCOCC5)nnnc4c23)CS1	-3	-4	5	-2	-8	1
O=c1cc(-c2ccc(O)cc2)oc2c([C@@H]3O[C@H](CO)[C@@H](O)[C@H](O)[C@H]3O)c(O)c([C@@H]3O[C@H](CO)[C@@H](O)[C@H](O)[C@H]3O)c(O)c12	-4	-2	2	2	-7	-3
SMILES	UHRF1 binding	MBD2 DNA inh	CSN deneddyl inh	rCAG binder	ATG4B inhibitor	LEDGF integ inh
O=C(Nc1ccccc1Oc1ccccc1)NC1CCCCN(Cc2cccc(Cl)c2)C1=O (stereo unspecified)	-3	-6	·	7	·	7
COC(=O)[C@]1(C#N)CC(=O)N(c2ccccc2)[C@@H]1c1ccccc1	1	-5	·	0	·	2
CCCCC12CN3CCN(CC(C3)/C1=N\NC(=O)Nc1ccccc1)C2	0	-2	42*	-6	-1	1
CCOC(=O)C1=C(COC(=O)COc2ccc(C#N)cc2)NC(=O)NC1C (stereo unspecified)	22*	11	1	-3	1	8
CSC1=N/C(=C\c2ccc(Br)o2)C(=O)S1	14	1	43*	9	13	7
COc1ccc(O)c(C(=O)c2cc(C#N)c(=O)n(-c3ccc(Cl)cc3)c2)c1	1	1	36*	3	-6	-1
COc1ccc(CN(CCN2CCOCC2)C(=O)c2ccc(F)cc2F)cc1OC	-1	-2	·	1	·	-1
O=C(NCc1cc(C(F)(F)F)ccc1Cl)c1cccc2c1C(=O)c1ccc(N3CCCCC3)cc1S2(=O)=O	-1	4	55*	2	2	2
CC1=C2NC(N)=[N+](Cc3ccccc3)CC2n2c(=O)n(-c3ccccc3)c(=O)n2C1 (stereo unspecified)	0	-1	·	14	·	0
Cc1ccc(-n2c(COc3ccccc3)nnc2SCC(=O)Nc2ccccc2-c2ccccc2)cc1	-1	3	·	6	·	1
CC(C)(C)OC(=O)N1CCC(CNC(=O)c2ccc(F)cc2F)CC1	23*	-6	0	-8	-2	3
CCn1c2ccccc2c2cc(N)ccc21	-3	1	36*	9	-13	-4
COc1ccc(-c2nc3cc([N+](=O)[O-])ccc3o2)cc1	21*	-4	3	0	3	3
COC(=O)[C@]12C[C@H](CC(=O)N3CCCCC3)C(=O)N(Cc3cccc4ccccc34)C1=C[C@H](C(C)(C)C)O[C@@H]2C	-1	0	·	4	·	-1
COc1ccc(S[C@]2(C(=O)N3CCN(C(C)=O)CC3)CC(=O)N(C(=O)CCc3ccccc3)[C@@H]2c2ccc(OC)cc2)cc1	7	7	·	10	·	6
Cc1ccc(C)c(NC(=O)c2ccc(CS(=O)(=O)Cc3ccccc3C)o2)c1	-1	2	·	2	·	0
